Assay results: article PMC6369589 (Cell, 2019)
pIC50: −log10 of the molar value.

Key:
[1] = system: Ae. aegypti female mosquitoes; test: Miniport olfactometer host-seeking after Glytube drug-feeding; format: in vivo, Aedes aegypti; conditions: fed in protein-rich artificial blood-meal, assayed 2 days after feeding
[2] = target: Ae. aegypti NPYLR7 (Aedes aegypti, UniProt U5N1H5); test: GCaMP6s calcium cell-based assay, HEK293T cells expressing NPYLR7 and Gqα15
Method in brief: (§1)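 HEK293T cells transiently co-transfected (Lipofectamine 2000) with 1 μg each of GCaMP6s, mouse Gqα15 and receptor plasmids. Cells were plated overnight in DMEM/FBS at 37°C, 5% CO2, then imaged in HBSS + 20 mM HEPES. Test agonist plus inhibitor added after 30 s baseline; GFP fluorescence read every 1 s for 5 min, normalized to baseline. Log(inhibitor)-response nonlinear fit; mean ± SD, 3 trials × 4 replicates.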

[3] = system: Ae. aegypti NPYLR5; test: GCaMP6s calcium cell-based assay, HEK293T cells expressing NPYLR5 and Gqα15; set-up: species or system Aedes aegypti; conditions: dose-inhibition of TM30335 activation
Method in brief: as §1

`N=C(N)NCCC[C@H](NC(=O)CC1(CC(=O)N2CCN(C3c4ccccc4NC(=O)c4ccccc43)CC2)CCCC1)C(=O)NCCn1c(=O)n(-c2ccccc2)n(-c2ccccc2)c1=O` (stereo partly drawn) [BIIE0246] was tested, and the “release from host-seeking suppression in miniport olfactometer” value [1] was “dose-dependent release from suppression”, the pIC50 [2] was 5.29 and the “effect on NPYLR5 responses to TM30335” value [3] was “no effect”.
